Assay results taken from ChEMBL document CHEMBL2057155, “Synthesis of betulinic acid derivatives as entry inhibitors against HIV-1 and bevirimat-resistant HIV-1 variants” (Bioorg Med Chem Lett, 2012).

Legend:
[1] = tested on: Human immunodeficiency virus 1; experiment: Antiviral activity against HIV1 NL4-3 infected in human TZM-bl cells assessed as reduction in luciferase gene expression by luminescence assay; format: functional, organism-based; conditions: Human immunodeficiency virus 1, NL4-3, TZM-bl
How it was run: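 Single-cycle HIV-1 NL4-3 infection of TZM-bl cells; HIV-1 tat-driven luciferase expression after viral entry read as the measure of inhibition. […] control is NL4-3 infection without compound. Values are the mean of two or more independent experiments with standard deviation.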

[2] = Cytotoxicity against human TZM-bl assessed as cell viability at 4 uM after 2 days; format: cell-based; conditions: 48 h
How it was run: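 Toxicity to TZM-bl cells was checked within the single-cycle infection assay at 4 μM.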

[3] = Cytotoxicity against human MT4 assessed as cell viability after 2 days; format: cell-based; conditions: MT4 cells, read-out: TD50

Compound | EC50 [1] | Activity [2] | CC50 at 48 h [3]
C=C(C)[C@@H]1CC[C@]2(C(=O)NCCCCCCCCC(=O)N[C@@H](CCC(N)=O)C(=O)OC(C)(C)C)CC[C@]3(C)[C@H](CC[C@@H]4[C@@]5(C)CC[C@H](O)C(C)(C)[C@@H]5CC[C@]43C)[C@@H]12 | 140 nM | Non-toxic | 
C=C(C)[C@@H]1CC[C@]2(C(=O)NCCCCCCCCC(=O)N[C@@H](CC(N)=O)C(=O)OC)CC[C@]3(C)[C@H](CC[C@@H]4[C@@]5(C)CC[C@H](O)C(C)(C)[C@@H]5CC[C@]43C)[C@@H]12 | 110 nM | Non-toxic | 
C=C(C)[C@@H]1CC[C@]2(C(=O)NCCCCCCCCC(=O)N[C@@H](CCC(=O)OC)C(=O)OC)CC[C@]3(C)[C@H](CC[C@@H]4[C@@]5(C)CC[C@H](O)C(C)(C)[C@@H]5CC[C@]43C)[C@@H]12 | 60 nM | Non-toxic | 
C=C(C)[C@@H]1CC[C@]2(C(=O)NCCCCCCCCC(=O)N[C@@H](C)C(=O)OC)CC[C@]3(C)[C@H](CC[C@@H]4[C@@]5(C)CC[C@H](O)C(C)(C)[C@@H]5CC[C@]43C)[C@@H]12 | 70 nM | Non-toxic | 
C=C(C)[C@@H]1CC[C@]2(C(=O)NCCCCCCCCC(=O)N[C@H](C(=O)OC)[C@@H](C)CC)CC[C@]3(C)[C@H](CC[C@@H]4[C@@]5(C)CC[C@H](O)C(C)(C)[C@@H]5CC[C@]43C)[C@@H]12 | 140 nM | Non-toxic | 
C=C(C)[C@@H]1CC[C@]2(C(=O)NCCCCCCCCC(=O)N[C@@H](CC(C)C)C(=O)OC)CC[C@]3(C)[C@H](CC[C@@H]4[C@@]5(C)CC[C@H](O)C(C)(C)[C@@H]5CC[C@]43C)[C@@H]12 | 160 nM | Non-toxic | 
C=C(C)[C@@H]1CC[C@]2(C(=O)NCCCCCCCCC(=O)N[C@@H](Cc3ccccc3)C(=O)OC)CC[C@]3(C)[C@H](CC[C@@H]4[C@@]5(C)CC[C@H](O)C(C)(C)[C@@H]5CC[C@]43C)[C@@H]12 | 720 nM | Non-toxic | 
C=C(C)[C@@H]1CC[C@]2(C(=O)NCCCCCCCCC(=O)N3CCC[C@H]3C(=O)OC)CC[C@]3(C)[C@H](CC[C@@H]4[C@@]5(C)CC[C@H](O)C(C)(C)[C@@H]5CC[C@]43C)[C@@H]12 | 160 nM | Non-toxic | 
C=C(C)[C@@H]1CC[C@]2(C(=O)NCCCCCCCCC(=O)N[C@H](C(=O)OC)[C@@H](C)OC(C)(C)C)CC[C@]3(C)[C@H](CC[C@@H]4[C@@]5(C)CC[C@H](O)C(C)(C)[C@@H]5CC[C@]43C)[C@@H]12 | 3490 nM | Non-toxic | 
C=C(C)[C@@H]1CC[C@]2(C(=O)NCCCCCCCCCC(=O)N[C@@H](CCC(N)=O)C(=O)OC)CC[C@]3(C)[C@H](CC[C@@H]4[C@@]5(C)CC[C@H](O)C(C)(C)[C@@H]5CC[C@]43C)[C@@H]12 | 60 nM | Non-toxic | 
C=C(C)[C@@H]1CC[C@]2(C(=O)NCCCCCCCCCC(=O)N[C@@H](CC(N)=O)C(=O)OC)CC[C@]3(C)[C@H](CC[C@@H]4[C@@]5(C)CC[C@H](O)C(C)(C)[C@@H]5CC[C@]43C)[C@@H]12 | 80 nM | Non-toxic | 
C=C(C)[C@@H]1CC[C@]2(C(=O)NCCCCCCCCC(=O)NCC#N)CC[C@]3(C)[C@H](CC[C@@H]4[C@@]5(C)CC[C@H](O)C(C)(C)[C@@H]5CC[C@]43C)[C@@H]12 | 440 nM | Non-toxic | 
C=C(C)[C@@H]1CC[C@]2(C(=O)NCCCCCCCCC(=O)NCCC#N)CC[C@]3(C)[C@H](CC[C@@H]4[C@@]5(C)CC[C@H](O)C(C)(C)[C@@H]5CC[C@]43C)[C@@H]12 | 340 nM | Non-toxic | 
C=C(C)[C@@H]1CC[C@]2(C(=O)NCCCCCCCCC(=O)N(C)CC#N)CC[C@]3(C)[C@H](CC[C@@H]4[C@@]5(C)CC[C@H](O)C(C)(C)[C@@H]5CC[C@]43C)[C@@H]12 | 810 nM | Non-toxic | 
C=C(C)[C@@H]1CC[C@]2(C(=O)NCCCCC/C=C/C(=O)O)CC[C@]3(C)[C@H](CC[C@@H]4[C@@]5(C)CC[C@H](O)C(C)(C)[C@@H]5CC[C@]43C)[C@@H]12 | > 4000 nM | Non-toxic | 
C=C(C)[C@@H]1CC[C@]2(C(=O)NCCCCC/C=C(/F)C(=O)O)CC[C@]3(C)[C@H](CC[C@@H]4[C@@]5(C)CC[C@H](O)C(C)(C)[C@@H]5CC[C@]43C)[C@@H]12 | > 4000 nM | Non-toxic | 
C=C(C)[C@@H]1CC[C@]2(C(=O)NCCCCC/C=C/C(=O)NCC(=O)O)CC[C@]3(C)[C@H](CC[C@@H]4[C@@]5(C)CC[C@H](O)C(C)(C)[C@@H]5CC[C@]43C)[C@@H]12 | 150 nM | Non-toxic | 

Compound | EC50 [1] | Activity [2] | CC50 at 48 h [3]
C=C(C)[C@@H]1CC[C@]2(C(=O)NCCCCC/C=C(/F)C(=O)NCC(=O)O)CC[C@]3(C)[C@H](CC[C@@H]4[C@@]5(C)CC[C@H](O)C(C)(C)[C@@H]5CC[C@]43C)[C@@H]12 | 410 nM | Non-toxic | 
C=C(C)[C@@H]1CC[C@]2(C(=O)NCCOCCOCC(=O)NCC(=O)O)CC[C@]3(C)[C@H](CC[C@@H]4[C@@]5(C)CC[C@H](O)C(C)(C)[C@@H]5CC[C@]43C)[C@@H]12 | > 4000 nM | Non-toxic | 
C=C(C)[C@@H]1CC[C@]2(C(=O)NCCOCCOCC(=O)N[C@@H](C)C(=O)O)CC[C@]3(C)[C@H](CC[C@@H]4[C@@]5(C)CC[C@H](O)C(C)(C)[C@@H]5CC[C@]43C)[C@@H]12 | > 4000 nM | Non-toxic | 
C=C(C)[C@@H]1CC[C@]2(C(=O)NCCOCCOCCNC(C)=O)CC[C@]3(C)[C@H](CC[C@@H]4[C@@]5(C)CC[C@H](O)C(C)(C)[C@@H]5CC[C@]43C)[C@@H]12 | > 4000 nM | Non-toxic | 
C=C(C)[C@@H]1CC[C@]2(C(=O)NCCOCCOCCNC(=O)C(C)C)CC[C@]3(C)[C@H](CC[C@@H]4[C@@]5(C)CC[C@H](O)C(C)(C)[C@@H]5CC[C@]43C)[C@@H]12 | > 4000 nM | Non-toxic | 
C=C(C)[C@@H]1CC[C@]2(C(=O)NCCOCCOCCNC(=O)Cc3nnn[nH]3)CC[C@]3(C)[C@H](CC[C@@H]4[C@@]5(C)CC[C@H](O)C(C)(C)[C@@H]5CC[C@]43C)[C@@H]12 | > 4000 nM | Non-toxic | 
C=C(C)[C@@H]1CC[C@]2(C(=O)NCCCCCCCNC(=O)[C@H](C)NC(=O)OC(C)(C)C)CC[C@]3(C)[C@H](CC[C@@H]4[C@@]5(C)CC[C@H](O)C(C)(C)[C@@H]5CC[C@]43C)[C@@H]12 | 110 nM | Non-toxic | 
C=C(C)[C@@H]1CC[C@]2(C(=O)NCCCCCCCCNC(=O)[C@H](C)NC(=O)OC(C)(C)C)CC[C@]3(C)[C@H](CC[C@@H]4[C@@]5(C)CC[C@H](O)C(C)(C)[C@@H]5CC[C@]43C)[C@@H]12 | 90 nM | Non-toxic | 
C=C(C)[C@@H]1CC[C@]2(C(=O)NCCCCCCCCNC(=O)[C@H](CCC(N)=O)NC(=O)OC(C)(C)C)CC[C@]3(C)[C@H](CC[C@@H]4[C@@]5(C)CC[C@H](O)C(C)(C)[C@@H]5CC[C@]43C)[C@@H]12 | 60 nM | Non-toxic | 
C=C(C)[C@@H]1CC[C@]2(C(=O)NCCCCCCCCNC(=O)[C@@H](NC(=O)OC(C)(C)C)C(C)C)CC[C@]3(C)[C@H](CC[C@@H]4[C@@]5(C)CC[C@H](O)C(C)(C)[C@@H]5CC[C@]43C)[C@@H]12 | 2430 nM | Non-toxic | 
C=C(C)[C@@H]1CC[C@]2(C(=O)NCCCCCCCCNC(=O)[C@@H]3CCCN3C(=O)OC(C)(C)C)CC[C@]3(C)[C@H](CC[C@@H]4[C@@]5(C)CC[C@H](O)C(C)(C)[C@@H]5CC[C@]43C)[C@@H]12 | 160 nM | Non-toxic | 
C=C(C)[C@@H]1CC[C@]2(C(=O)NCCCCCCCCCNC(=O)[C@H](CCC(N)=O)NC(=O)OC(C)(C)C)CC[C@]3(C)[C@H](CC[C@@H]4[C@@]5(C)CC[C@H](O)C(C)(C)[C@@H]5CC[C@]43C)[C@@H]12 | 120 nM | Non-toxic | 
C=C(C)[C@@H]1CC[C@]2(C(=O)NCCCCCCCCCNC(=O)[C@H](C)NC(=O)OC(C)(C)C)CC[C@]3(C)[C@H](CC[C@@H]4[C@@]5(C)CC[C@H](O)C(C)(C)[C@@H]5CC[C@]43C)[C@@H]12 | > 4000 nM | Non-toxic | 
C=C(C)[C@@H]1CC[C@]2(C(=O)NCCCCCCCCNC(=O)C(CCC#N)NC(=O)OC(C)(C)C)CC[C@]3(C)[C@H](CC[C@@H]4[C@@]5(C)CC[C@H](O)C(C)(C)[C@@H]5CC[C@]43C)[C@@H]12 (some centres not stated) | 80 nM | Non-toxic | 
C=C(C)[C@@H]1CC[C@]2(C(=O)NCCCCCCC(=O)N[C@@H](CCC(N)=O)C(=O)OC)CC[C@]3(C)[C@H](CC[C@@H]4[C@@]5(C)CC[C@H](O)C(C)(C)[C@@H]5CC[C@]43C)[C@@H]12 | > 4000 nM | Non-toxic | 
C=C(C)[C@@H]1CC[C@]2(C(=O)NCCCCCCCC(=O)N[C@@H](CCC(N)=O)C(=O)OC)CC[C@]3(C)[C@H](CC[C@@H]4[C@@]5(C)CC[C@H](O)C(C)(C)[C@@H]5CC[C@]43C)[C@@H]12 | 140 nM | Non-toxic | 
Cc1cc(/C=C/C#N)cc(C)c1Nc1ccnc(Nc2ccc(C#N)cc2)n1 [RILPIVIRINE] |  |  | > 100 nM
